Activity calls are given as the source filed them. The calls are words filed in the database; no cut-off is given here.

Assay [1] concerns the target T1, Fatty-acid amide hydrolase 1 (Homo sapiens) (UniProt O00519).
T1 sequence (whole entry): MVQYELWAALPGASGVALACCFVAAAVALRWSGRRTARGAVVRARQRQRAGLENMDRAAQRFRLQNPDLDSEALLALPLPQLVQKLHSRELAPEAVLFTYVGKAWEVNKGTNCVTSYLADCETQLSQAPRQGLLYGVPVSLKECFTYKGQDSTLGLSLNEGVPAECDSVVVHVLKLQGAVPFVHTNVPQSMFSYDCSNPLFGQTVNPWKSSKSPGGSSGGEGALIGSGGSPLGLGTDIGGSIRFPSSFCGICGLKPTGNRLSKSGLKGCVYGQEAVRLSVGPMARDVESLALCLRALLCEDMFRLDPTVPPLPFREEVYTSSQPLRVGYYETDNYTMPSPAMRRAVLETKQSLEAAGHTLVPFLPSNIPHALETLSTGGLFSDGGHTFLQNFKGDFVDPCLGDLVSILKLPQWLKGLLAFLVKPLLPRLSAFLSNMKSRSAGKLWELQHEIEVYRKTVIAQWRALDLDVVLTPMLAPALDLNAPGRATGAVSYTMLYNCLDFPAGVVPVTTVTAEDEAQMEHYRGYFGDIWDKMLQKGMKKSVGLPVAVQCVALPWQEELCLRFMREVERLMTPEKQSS
Nature of the assay: Inhibition of human FAAH expressed in Escherichia coli at 1 mM. The procedure, abridged:
(§1)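 Human FAAH expressed in E. coli, in Tris-HCl pH 7.4, was added on ice to compound or DMSO. [3H]-AEA was added (50,000 dpm; 2 µM final) in Tris-HCl with 0.1% BSA, then incubated 10 min at 37 °C. The reaction was stopped on ice with cold MeOH–CHCl3 (1:1) and centrifuged. [3H]-ethanolamine in the aqueous phase was counted by liquid scintillation, with no-enzyme blanks subtracted.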

The target in assay [2] is T2, Monoglyceride lipase (Homo sapiens) (UniProt Q99685).
T2 sequence (whole entry): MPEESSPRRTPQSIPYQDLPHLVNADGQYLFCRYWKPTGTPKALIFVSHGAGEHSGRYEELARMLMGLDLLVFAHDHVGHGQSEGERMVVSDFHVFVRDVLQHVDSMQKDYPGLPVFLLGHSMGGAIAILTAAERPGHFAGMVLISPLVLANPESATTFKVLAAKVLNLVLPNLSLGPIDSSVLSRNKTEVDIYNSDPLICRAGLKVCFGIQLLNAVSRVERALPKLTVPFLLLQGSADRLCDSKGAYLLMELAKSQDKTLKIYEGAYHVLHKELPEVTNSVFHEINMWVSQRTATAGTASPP
Nature of the assay: Inhibition of human MGL expressed in Escherichia coli at 1 mM. The gist of the method:
(§2)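 Human MGL expressed in E. coli was run in Tris-HCl pH 8 with [3H]-oleoylglycerol (50,000 dpm; 10 µM final) as substrate. Otherwise the radiometric hydrolysis protocol was similar: compound or DMSO, chloroform–methanol quench, scintillation counting of the aqueous phase, and subtraction of buffer-only blanks.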

For assay [3], the target named is T3, Pancreatic elastase (Sus scrofa) (UniProt P08419+P00772). The experiment in a line: Inhibition of pig pancreatic elastase at 10 mM. The assay is classed as protein assay.
Assay [4] addresses T4, Fatty-acid amide hydrolase 1 (Homo sapiens, UniProt O00519).
T4 sequence (O00519 whole entry): T1 sequence (whole entry)
The experiment in a line: Inhibition of human FAAH expressed in Escherichia coli. The gist of the method: as §1

The next assay is filed under the species Homo sapiens. Nature of the assay: Selectivity ratio of IC50 for human FAAH over IC50 for human MGL.
The target of assay [5] is T3, Pancreatic elastase (Sus scrofa). Nature of the assay: Inhibition of pig pancreatic elastase at 5 mM. The format is protein assay.
The target is the same in assay [6]. Nature of the assay: Inhibition of pig pancreatic elastase at 2.5 mM. The format is protein assay.
Another assay has as its target T5, Monoglyceride lipase (Homo sapiens, UniProt Q99685).
T5 sequence (Q99685 whole entry): T2 sequence (whole entry)
The experiment in a line: Inhibition of human MGL expressed in Escherichia coli. The procedure, abridged:
as §2

Assay [7] has as its target T3, Pancreatic elastase (Sus scrofa). The experiment in a line: Inhibition of pig pancreatic elastase at 0.1 mM. The assay is classed as protein assay.
Assay [8] is described as follows: Inhibition of penicillin-binding protein 5 assessed as residual activity at 100 uM after 16 hrs by SDS-PAGE. The procedure, abridged: (§3)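 Compound (100 µM) was incubated with PBP (0.8–2.5 µM) for 16 h at 30 °C in 50 mM sodium phosphate pH 7 with 5% DMF; PBP2a and PBP5 also had 0.5 M NaCl. Free PBP was then labelled with 25 µM fluorescein-ampicillin for 45 min and the reaction stopped with SDS-PAGE loading buffer. Gel fluorescence was quantified, background subtracted, and residual activity given as % of initial (triplicate).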

Assay [9] is described as follows: Inhibition of penicillin-binding protein R39 assessed as residual activity. The procedure, abridged: as §3
The target in assay [10] is T3, Pancreatic elastase (Sus scrofa). The experiment in a line: Inhibition of pig pancreatic elastase at 100 uM. The assay is classed as protein assay.
A short description of assay [11]: Inhibition of penicillin-binding protein 2a assessed as residual activity at 100 uM after 16 hrs by SDS-PAGE. The gist of the method:
as §3

The nature of assay [12]: Inhibition of penicillin-binding protein 2x assessed as residual activity. The gist of the method: as §3

With `C=CCCC1CNC1=O` (racemic), the values for the inhibition in assay [1] and in assay [2] were 48% and 8.1%, respectively.

For `C=CCCC(=O)N1CC(CCC=C)C1=O` (racemic), the result in assay [3], in assay [5], in assay [6] and in assay [7] was inactive. Moreover, the inhibition in assay [1] is 103%; in assay [2], 58.1%. The IC50 is 21.9 µM in assay [4] and 817 µM against Monoglyceride lipase. Further, in the assay filed under Homo sapiens, the Ratio IC50 came to 37.

On to `C=CCCC(=O)N1CC(CC=C)C1=O` (racemic), for which the inhibition in [1] is 96.5%; in assay [2] it was 46.4%. For the same molecule, the IC50 in [4] was determined as 61.8 µM. Moreover, the Activity in assay [8] came to 104%; in assay [9], 73%; in [11], 87%; in assay [12], 108%. The outcome in assay [10] was Active.

In the case of `C=CCC1CNC1=O` (racemic), the inhibition worked out at 56.6% in assay [1] and 15.6% in assay [2].

In the case of `C=CCCCC1(CCCC=C)CNC1=O`, the values for the inhibition in assay [1] and in assay [2] were 80.5% and 36.3%, respectively. Further, in assay [4], half-maximal inhibition (IC50) required 259 µM.

Turning to `C=CCCC1CN([Si](C)(C)C(C)(C)C)C1=O` (racemic), the inhibition in [1] came out at 49.5%; in assay [2], 69.9%.

Consider `C=CCCCC1CNC1=O` (racemic), for which the figures for the inhibition in [1] and in assay [2] were 80.9% and 54.9%, respectively.

Consider `C=CCC1CN([Si](C)(C)C(C)(C)C)C1=O` (racemic), for which the inhibition in assay [1] worked out at 43.6%; in assay [2], 77.5%.

As for `C=CCCCC1(CCCC=C)CN([Si](C)(C)C(C)(C)C)C1=O`, the results for the inhibition in assay [1] and in [2] were 25.2% and 10.3%, respectively.

In the case of `C=CCCCC1CN([Si](C)(C)C(C)(C)C)C1=O` (racemic), the inhibition was 76.9% in assay [1] and 54.9% in [2].

Consider `C=CCCCC1CN(C(=O)CCC=C)C1=O` (racemic), for which the outcome in assay [3], in assay [5], in assay [6] and in [7] was inactive. The inhibition came out at 101% in assay [1] and 62.1% in assay [2]. For the same molecule, the figures for the IC50 (in [4]; against Monoglyceride lipase) were 4.5 µM and 657 µM, respectively. For the same molecule, the Ratio IC50 in the assay filed under Homo sapiens amounted to 146.
